Measured values taken from ChEMBL document CHEMBL4118259, “Synthesis of sulfadiazinyl acyl/aryl thiourea derivatives as calf intestinal alkaline phosphatase inhibitors, pharmacokinetic properties, lead optimization, Lineweaver-Burk plot evaluation and binding analysis” (Bioorg Med Chem, 2018).

Key:
Details in all cases: Bos taurus
[1] = compound: O=C(NC(=S)Nc1ccc(S(=O)(=O)Nc2ncccn2)cc1)c1ccc(Cl)cc1; assay: Mixed-type inhibition of calf intestinal alkaline phosphatase assessed as substrate Km at 0.3 uM using varying levels of p-NPP as substrate by Lineweaver-Burk plot analysis (reference value: 0.833 mM)
Outline: (§1)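 Same CIALP buffer and enzyme system with inhibitor at 0.0, 0.015 and 0.3 µM and p-NPP at 10, 5, 2.5, 1.25 and 0.625 mM. Initial velocities were read every minute over the first 10 min after enzyme addition. Inhibition type came from Lineweaver-Burk plots of 1/V vs 1/[S]. Ki came from secondary plots of slope vs inhibitor concentration, Ki′ from intercept vs concentration.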

[2] = compound: O=C(NC(=S)Nc1ccc(S(=O)(=O)Nc2ncccn2)cc1)c1ccc(Cl)cc1; assay: Mixed-type inhibition of calf intestinal alkaline phosphatase assessed as substrate Vmax at 0.015 uM using varying levels of p-NPP as substrate measured every minute for 10 mins by Lineweaver-Burk plot analysis (reference value: 1.2 10^-5deltaA/s); outline: as §1
[3] = compound: O=C(NC(=S)Nc1ccc(S(=O)(=O)Nc2ncccn2)cc1)c1ccc(Cl)cc1; assay: Mixed-type inhibition of calf intestinal alkaline phosphatase assessed as substrate Vmax at 0.3 uM using varying levels of p-NPP as substrate measured every minute for 10 mins by Lineweaver-Burk plot analysis (reference value: 1.2 10^-5deltaA/s); outline: as §1
[4] = compound: O=C(NC(=S)Nc1ccc(S(=O)(=O)Nc2ncccn2)cc1)c1ccc(Cl)cc1; assay: Mixed-type inhibition of calf intestinal alkaline phosphatase assessed as substrate Km at 0.015 uM using varying levels of p-NPP as substrate by Lineweaver-Burk plot analysis (reference value: 0.833 mM); outline: as §1

B1: Intestinal-type alkaline phosphatase (Bos taurus), P19111 (protein)
chain: MQGACVLLLLGLHLQLSLGLVPVEEEDPAFWNRQAAQALDVAKKLQPIQTAAKNVILFLGDGMGVPTVTATRILKGQMNGKLGPETPLAMDQFPYVALSKTYNVDRQVPDSAGTATAYLCGVKGNYRTIGVSAAARYNQCKTTRGNEVTSVMNRAKKAGKSVGVVTTTRVQHASPAGAYAHTVNRNWYSDADLPADAQMNGCQDIAAQLVNNMDIDVILGGGRKYMFPVGTPDPEYPDDASVNGVRKRKQNLVQAWQAKHQGAQYVWNRTALLQAADDSSVTHLMGLFEPADMKYNVQQDHTKDPTLQEMTEVALRVVSRNPRGFYLFVEGGRIDHGHHDDKAYMALTEAGMFDNAIAKANELTSELDTLILVTADHSHVFSFGGYTLRGTSIFGLAPSKALDSKSYTSILYGNGPGYALGGGSRPDVNDSTSEDPSYQQQAAVPQASETHGGEDVAVFARGPQAHLVHGVEEETFVAHIMAFAGCVEPYTDCNLPAPTTATSIPDAAHLAASPPPLALLAGAMLLLLAPTLY
- Km [1]: 2000 µM
- Vmax (10'-6deltaA/s) [2]: 8
- Vmax (10'-5deltaA/s) [3]: 4.9
- Km [4]: 1330 µM
